Test results published in ChEMBL document CHEMBL1833887, “Synthesis and evaluation of 7-substituted 4-aminoquinoline analogues for antimalarial activity” (J Med Chem, 2011).
≈ marks a conversion by molar mass, not a printed value.

Key:
[1] = Ratio of EC50 for human HepG2 cells to EC50 for Plasmodium falciparum 3D7 infected in human erythrocytes
HepG2 = test: Cytotoxicity against human HepG2 cells assessed as intracellular ATP level after 72 hrs by Celltiter-Glo luminescent assay; format: cell-based; conditions: HepG2, 72 h
Plasmodium falciparum [2] = test: Antimalarial activity against chloroquine-resistant Plasmodium falciparum K1 infected in human erythrocytes assessed as reduction in parasitemia after 72 hrs by spectrophotometry; format: functional, organism-based; conditions: K1, 72 h
Plasmodium falciparum [3] = test: Ratio of EC50 for chloroquine-resistant Plasmodium falciparum K1 infected in human erythrocytes to EC50 for chloroquine-sensitive Plasmodium falciparum 3D7 infected in human erythrocytes; format: functional
[4] = Dissociation constant, pKa of the compound; format: physicochemical
[5] = Permeability of the compound at pH 7.4 after 30 mins by PAMPA; format: ADME; conditions: read-out: permeability
In short: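 PAMPA at pH 7.4. A 10 mM DMSO stock is diluted into system solution buffer; its UV spectrum serves as reference. Membrane painted with GIT lipid, acceptor chamber holds acceptor solution buffer. Sandwich stirred for 30 min, aqueous boundary layer set to 40. Donor and acceptor UV spectra read at 250–500 nm. Permeability coefficient from the AUCs of reference, donor and acceptor. Single experiment in triplicate.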

[6] = Ratio of EC50 for human HepG2 cells to EC50 for Plasmodium falciparum K1 infected in human erythrocytes
Plasmodium falciparum [7] = test: Antimalarial activity against chloroquine-sensitive Plasmodium falciparum 3D7 infected in human erythrocytes assessed as reduction in parasitemia after 72 hrs by spectrophotometry; format: functional, organism-based; conditions: 3D7, 72 h
[8] = Solubility of the compound at pH 7.4 after 18 hrs by UV spectroscopic analysis; format: physicochemical; conditions: buffer
In short: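 Kinetic solubility. A 10 mM stock is diluted 1:100 into PBS pH 7.4 and incubated 18 h at room temperature, then filtered; the filtrate is mixed 1:1 with 1-propanol. UV spectrum (250–500 nm) compared by AUC with a 1-propanol/PBS reference. Single experiment in triplicate.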

Row | Compound | Ratio EC50 [1] | EC50 (HepG2) [nM] | EC50 (Plasmodium falciparum [2]) [nM] | Ratio EC50 (Plasmodium falciparum [3]) | pKa [4] | Papp at 0.5 h [5] [×10⁻⁶ cm/s] | Ratio EC50 [6] | EC50 (Plasmodium falciparum [7]) [nM] | solubility at 18 h [8] [µM]
1 | COc1ccc(F)cc1CNCCCNc1ccnc2cc(-c3ccc(C(C)(C)C)cc3)ccc12 | 4.3 | 620 | 1590 | 11 | 9.47 | 237 | 0.4 | 144 | 32 (≈ 15.1 µg/mL)
2 | COc1cccc(CNCCCNc2ccnc3cc(-c4ccccc4)ccc23)c1O | 353 | 3210 | 1940 | 212.7 | 9.47 | 237 | 1.7 | 9 | 32 (≈ 13.2 µg/mL)
3 | CCC(CC)c1ccc2c(NCCCNCc3cccc(OC)c3O)ccnc2c1 | 103.3 | 410 | 273 | 68.3 | 9.47 | 23 | 1.5 | 4 | 4.2 (≈ 1.71 µg/mL)
4 | COc1cccc(CNCCCNc2ccnc3cc(Cc4cc(C)cc(C)c4)ccc23)c1O | 315.8 | 2680 | 1360 | 160 | 9.47 | 23 | 2 | 9 | 4.2 (≈ 1.91 µg/mL)
5 | Cc1cc(C)cc(Cc2ccc3c(NCCCNCc4ccco4)ccnc3c2)c1 | 712.1 | 6270 | 678 | 77 | 9.47 | 23 | 9.2 | 9 | 4.2 (≈ 1.68 µg/mL)
6 | COc1cccc(CNCCCNc2ccnc3cc(Cc4ccc(C#N)cc4)ccc23)c1O | 674.8 | 7150 | 5440 | 514 | 9.47 | 23 | 1.3 | 11 | 4.2 (≈ 1.9 µg/mL)
7 | COc1ccc(F)cc1CNCCCNc1ccnc2cc(Cc3ccccc3)ccc12 | 726.7 | 7990 | 1420 | 129.5 | 9.47 | 23 | 5.6 | 11 | 4.2 (≈ 1.8 µg/mL)
8 | COc1cccc(CNCCCNc2ccnc3cc(Cc4ccc(F)cc4Cl)ccc23)c1O | 185.4 | 2350 | 5140 | 404.4 | 9.47 | 23 | 0.5 | 13 | 4.2 (≈ 2.02 µg/mL)
9 | c1ccc(CCc2ccc3c(NCCCNCc4ccc5c(c4)OCO5)ccnc3c2)cc1 | 380.3 | 4980 | 1530 | 117.1 | 9.47 | 23 | 3.2 | 13 | 4.2 (≈ 1.85 µg/mL)
10 | COc1cccc(CNCCCNc2ccnc3cc(Cc4ccc(F)cc4)ccc23)c1O | 316.6 | 4780 | 7150 | 473.5 | 9.47 | 23 | 0.7 | 15 | 4.2 (≈ 1.87 µg/mL)
11 | COc1cccc(CNCCCNc2ccnc3cc(CCc4ccccc4)ccc23)c1O | 400 | 6800 | 5520 | 324.5 | 9.47 | 23 | 1.2 | 17 | 4.2 (≈ 1.85 µg/mL)
12 | COc1cccc(CNCCCNc2ccnc3cc(Cc4ccccc4)ccc23)c1O | 328.6 | 5720 | 6970 | 400.6 | 9.47 | 23 | 0.8 | 17 | 4.2 (≈ 1.8 µg/mL)
13 | COc1cccc(CNCCCNc2ccnc3cc(C4CCCCC4)ccc23)c1O | 58.1 | 1080 | 16000 | 864.9 | 9.47 | 23 | 0.1 | 19 | 4.2 (≈ 1.76 µg/mL)
14 | Fc1ccc(Cc2ccc3c(NCCCNCc4ccco4)ccnc3c2)c(Cl)c1 | 290.8 | 5730 | 1220 | 62.1 | 9.47 | 23 | 4.7 | 20 | 4.2 (≈ 1.78 µg/mL)
15 | COc1cccc(CNCCCNc2ccnc3cc(CC(C)C)ccc23)c1O | 144.5 | 2920 | 8130 | 402.5 | 9.47 | 23 | 0.4 | 20 | 4.2 (≈ 1.65 µg/mL)
16 | COc1cccc(CNCCCNc2ccnc3cc(CCC(C)C)ccc23)c1O | 245.9 | 5390 | 8000 | 365.3 | 9.47 | 23 | 0.7 | 22 | 4.2 (≈ 1.71 µg/mL)
17 | N#Cc1ccc(Cc2ccc3c(NCCCNCc4ccc5c(c4)OCO5)ccnc3c2)cc1 | 270.2 | 6080 | 3070 | 136.4 | 9.47 | 23 | 2 | 23 | 4.2 (≈ 1.89 µg/mL)
18 | COc1cccc(CNCCCNc2ccnc3cc(Cc4cccc(C(F)(F)F)c4)ccc23)c1O | 69 | 1720 | 2190 | 87.9 | 9.47 | 23 | 0.8 | 25 | 4.2 (≈ 2.08 µg/mL)
19 | Fc1ccc(Cc2ccc3c(NCCCNCc4ccc5c(c4)OCO5)ccnc3c2)c(Cl)c1 | 603.8 | 16000 | 953 | 35.9 | 9.47 | 23 | 16.8 | 27 | 4.2 (≈ 2.01 µg/mL)
20 | CCC(CC)c1ccc2c(NCCCNCc3ccc4c(c3)OCO4)ccnc2c1 | 235.1 | 6350 | 1060 | 39.5 | 9.47 | 23 | 6 | 27 | 4.2 (≈ 1.7 µg/mL)
21 | CC(C)CCc1ccc2c(NCCCNCc3ccc4c(c3)OCO4)ccnc2c1 | 103.1 | 2800 | 206 | 7.6 | 9.47 | 23 | 13.5 | 27 | 4.2 (≈ 1.7 µg/mL)
22 | COc1ccc(F)cc1CNCCCNc1ccnc2cc(Cc3ccc(C#N)cc3)ccc12 | 216.2 | 6050 | 770 | 27.5 | 9.47 | 23 | 7.9 | 28 | 4.2 (≈ 1.91 µg/mL)
23 | COc1ccc(F)cc1CNCCCNc1ccnc2cc(Cc3cc(C)cc(C)c3)ccc12 | 27.4 | 940 | 794 | 23.1 | 9.47 | 23 | 1.2 | 34 | 4.2 (≈ 1.92 µg/mL)
24 | N#Cc1ccc(Cc2ccc3c(NCCCNCc4ccco4)ccnc3c2)cc1 | 201.9 | 7910 | 382 | 9.7 | 9.47 | 23 | 20.7 | 39 | 4.2 (≈ 1.67 µg/mL)
25 | FC(F)(F)c1cccc(Cc2ccc3c(NCCCNCc4ccc5c(c4)OCO5)ccnc3c2)c1 | 56.1 | 2200 | 1310 | 33.5 | 9.47 | 23 | 1.7 | 39 | 4.2 (≈ 2.07 µg/mL)
26 | c1ccc(Cc2ccc3c(NCCCNCc4ccco4)ccnc3c2)cc1 | 405.1 | 16000 | 3550 | 89.9 | 9.47 | 23 | 4.5 | 40 | 4.2 (≈ 1.56 µg/mL)
27 | COc1ccc(F)cc1CNCCCNc1ccnc2cc(Cc3cccc(C(F)(F)F)c3)ccc12 | 11 | 440 | 323 | 8.1 | 9.47 | 23 | 1.3 | 40 | 4.2 (≈ 2.09 µg/mL)
28 | CCC(CC)c1ccc2c(NCCCNCc3cc(F)ccc3OC)ccnc2c1 | 194.9 | 7860 | 1930 | 48 | 9.47 | 23 | 4.1 | 40 | 4.2 (≈ 1.72 µg/mL)
